For test [1], the system named is HCT-15. Put plainly: Cytotoxicity against human HCT15 cells. It is filed as cell-based.
Test [2] concerns HCT-116. Kind of test: Cytotoxicity against human HCT116 cells. Format: cell-based.
For test [3], the system named is KM12. Kind of test: Cytotoxicity against human KM12 cells. It is filed as cell-based.
The subject of test [4] is SW-620. Kind of test: Cytotoxicity against human SW620 cells. It is filed as cell-based.
In test [5] the test system is HCC 2998. Kind of test: Cytotoxicity against human HCC2998 cells. It is filed as cell-based.
In test [6] the test system is K562. Kind of test: Cytotoxicity against human K562 cells. It is filed as cell-based.
Test [7] is described as follows: Cytotoxicity against human RPMI8226 cells. The following applies: RPMI-8226. It is filed as cell-based.
Test [8] in a line: Cytotoxicity against human HL60 (TB) cells. It is filed as cell-based. The settings on record: HL-60.
Test [9] deals with SR. Kind of test: Cytotoxicity against human SR cells. It is filed as cell-based.
The nature of test [10]: Cytotoxicity against human NCI49 cell lines. It is filed as cell-based.
Test [11] can be described thus: Cytotoxicity against human Molt4/C8 cells. Format: cell-based. The following applies: MOLT-4. The method, boiled down:
(§1)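 Human Molt 4/C8 and CEM T-lymphocytes and murine L1210 cells were each exposed to at least three compound concentrations at 37 °C for 48 h. Growth inhibition was then measured, and IC50 values were derived from it.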

For test [12], the system named is CCRF-CEM. Put plainly: Cytotoxicity against human CEM cells. It is filed as cell-based. The method, boiled down: as §1
Test [13] has as its system L1210. Put plainly: Cytotoxicity against […] mouse L1210 cells. Format: cell-based. The method, boiled down:
as §1

Test [14] relates to COLO 205. Kind of test: Cytotoxicity against human COLO205 cells. Format: cell-based.
The subject of test [15] is HepG2. Kind of test: Induction of apoptosis in human HepG2 cells at 20 uM by TUNEL assay. Format: functional. The essentials: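 HepG2 cells (ATCC) were kept in DMEM with 10% fetal calf serum and penicillin G/streptomycin/amphotericin B, at 37 °C in humidified 5% CO2. Cells on chambered slides were treated with the compound; controls had no addition or DMSO only. After 48 h, cells were fixed, permeabilized and TUNEL-stained (fluorescein). Labelled apoptotic cells were counted by fluorescence microscopy and reported as a percentage.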

Our source for the IC50 and Activity values is ChEMBL document CHEMBL1144477, “Design, synthesis and cytotoxic properties of novel 1-[4-(2-alkylaminoethoxy)phenylcarbonyl]-3,5-bis(arylidene)-4-piperidones and related compounds” (Eur J Med Chem, 2007).

The term IC50 denotes the concentration at which inhibition is half-maximal. Low readings indicate inhibition by little substance, high ones a need for much substance. Turning to `O=C1/C(=C/c2ccc(Cl)cc2)CN(C(=O)c2ccc(OCCN3CCCCC3)cc2)C/C1=C\c1ccc(Cl)cc1`, the 50% inhibitory concentration (IC50) came out at 49000 nM in test [1]; 47900 nM in [2]; 19100 nM in test [3]; 3550 nM in test [4]; 1580 nM in test [5]; 4370 nM in test [6]. Also, the IC50 is 759 nM in [7]; 20400 nM in test [8]; 2290 nM in test [9]; over 11500 nM in test [10]; 34000 nM in test [11]; 9980 nM in test [12]. The half-maximal inhibitory concentration (IC50) was determined as 103000 nM in test [13] and 15800 nM in [14].

`O=c1[nH]cc(F)c(=O)[nH]1` [FLUOROURACIL]: the IC50 in test [1] amounted to 6610 nM; in [2], 2040 nM; in test [3] it was 7940 nM; in test [4], 18600 nM; in test [5], 5750 nM; in [6], 126000 nM. The IC50 in test [7] was 3550 nM; in test [8], 85100 nM; in test [9] it was 60300 nM; in test [10], over 29500 nM; in test [14], 3390 nM.

As to `N[C@@H](Cc1ccc(N(CCCl)CCCl)cc1)C(=O)O` [MELPHALAN], the IC50 came to 30200 nM in test [2]; 43700 nM in test [3]; 38900 nM in test [4]; 41700 nM in test [5]; 43700 nM in test [6]; 66100 nM in test [7]. Also, the IC50 in [8] stood at 2040 nM; in [9], 1860 nM; in test [10] it was 26900 nM; in [14] it was 66100 nM.

As to `Cl.O=C1/C(=C/c2ccc(Cl)cc2)CN(C(=O)c2ccc(OCCN3CCOCC3)cc2)C/C1=C\c1ccc(Cl)cc1`, the IC50 in [1] was 2190 nM; in test [2], 7250 nM; in [3], 2290 nM; in [4] it was 1450 nM; in [5] it was under 5 nM; in test [6] it was 6760 nM. In addition, the IC50 in [7] is 132 nM; in test [8] it was 5500 nM; in [10], under 562 nM; in test [11], 18800 nM; in [12], 8260 nM; in test [13], 81400 nM. For the same molecule, in test [15], the Activity came out at 29.25%.

Consider `Cc1ccc(/C=C2\CN(C(=O)c3ccc(OCCN(C)C)cc3)C/C(=C\c3ccc(C)cc3)C2=O)cc1`, for which the IC50 was determined as 912 nM in test [1]; 1380 nM in test [2]; 776 nM in [3]; 562 nM in test [4]; 229 nM in test [5]; 1820 nM in [6]. Further, the IC50 in test [7] was 224 nM; in test [8] it was 1320 nM; in [9] it was 479 nM; in test [10], 1150 nM; in test [11] it was 1390 nM; in [12], 884 nM. Besides, the figures for the half-maximal inhibitory concentration (IC50) in [13] and in test [14] were 7140 nM and 1020 nM, respectively.

Regarding `CC[N+](C)(CC)CCOc1ccc(C(=O)N2C/C(=C\c3ccccc3)C(=O)/C(=C/c3ccccc3)C2)cc1`, the concentration for half-maximal inhibition (IC50) in test [1] was over 50100 nM; in test [2], over 50100 nM; in [3], 43700 nM; in [4], 30200 nM; in test [5], 28200 nM; in test [6] it was 43700 nM. Further, the IC50 in [7] is 17400 nM; in test [8], over 50100 nM; in test [9] it was 38000 nM; in [10], over 41700 nM; in test [11], 124000 nM; in test [12], 110000 nM. Also, the half-inhibitory concentration (IC50) is 160000 nM in test [13] and 20400 nM in test [14].

With `Cc1ccc(/C=C2\CN(C(=O)c3ccc(OCCN4CCOCC4)cc3)C/C(=C\c3ccc(C)cc3)C2=O)cc1`, the 50% inhibitory concentration (IC50) in [1] stood at 832 nM; in [2], 2450 nM; in test [3], 1120 nM; in [4], 1020 nM; in [6], 275 nM; in [7], 115 nM. Further, the IC50 was 1100 nM in test [8]; 245 nM in test [9]; under 708 nM in [10]; 1720 nM in test [11]; 1360 nM in test [12]; 21800 nM in test [13]. For the same molecule, it took 1150 nM to reach half-maximal inhibition in test [14] (IC50).

With `O=C1/C(=C/c2ccccc2)CNC/C1=C\c1ccccc1`, the IC50 in [1] was found to be 631 nM; in [2] it was 182 nM; in test [3], 794 nM; in [4], 575 nM; in test [5], 2000 nM; in test [6] it was 490 nM. Further, the concentration for half-maximal inhibition (IC50) in [7] was found to be 275 nM; in [8], 363 nM; in test [9] it was 209 nM; in [10], 1620 nM; in [14], 1550 nM.

For the molecule `Cc1ccc(/C=C2\CN(C(=O)c3ccc(OCCN4CCCCC4)cc3)C/C(=C\c3ccc(C)cc3)C2=O)cc1`, the IC50 in [1] worked out at 1070 nM; in test [2], 1580 nM; in [3], 148 nM; in test [4], 339 nM; in test [6] it was 589 nM; in test [7], 123 nM. The half-inhibitory concentration (IC50) in [8] was 933 nM; in [10] it was 1380 nM; in test [11], 910 nM; in test [12] it was 1140 nM; in [13], 5140 nM; in test [14] it was 6920 nM.

For the molecule `CN(C)CCOc1ccc(C(=O)N2C/C(=C\c3ccc(Cl)cc3)C(=O)/C(=C/c3ccc(Cl)cc3)C2)cc1`, the IC50 in test [1] was determined as 295 nM; in test [2] it was 6030 nM; in [3], 1740 nM; in test [4], 209 nM; in test [5], 263 nM; in [6] it was 331 nM. Moreover, the IC50 amounted to 98 nM in test [7]; 1410 nM in [8]; 126 nM in test [9]; 1910 nM in test [10]; 1440 nM in test [11]; 1090 nM in test [12]. The values for the IC50 in test [13] and in test [14] were 7180 nM and 1700 nM, respectively.

On to `CC[N+](C)(CC)CCOc1ccc(C(=O)N2C/C(=C\c3ccc(C)cc3)C(=O)/C(=C/c3ccc(C)cc3)C2)cc1`, for which the half-inhibitory concentration (IC50) in test [1] was 9330 nM; in [2], 14100 nM; in [3], 9330 nM; in test [4] it was 10500 nM; in test [5], 6170 nM; in test [6] it was 1350 nM. In addition, the IC50 in [7] came out at 1260 nM; in [8], 11800 nM; in test [9], 22900 nM; in [10], 7760 nM; in test [11], 12400 nM; in test [12], 23700 nM. The IC50 in test [13] turned out to be 18700 nM; in [14], 8910 nM.

For the molecule `CCN(CC)CCOc1ccc(C(=O)O)cc1`, the IC50 in [5] is 2000 nM; in test [11], over 500000 nM; in [12], over 500000 nM; in test [13], over 500000 nM.
